Calls of active or inactive are those of the source. The rule behind the calls is not given here.
Experiments:
[1] = target: T1, Quinolone resistance protein NorA (Staphylococcus aureus) (UniProt P0A0J7); experiment: Inhibition of NorA in Staphylococcus aureus 1199B assessed as minimum concentration required to effectively reduce ciprofloxacin MIC by four fold by broth checkerboard microdilution method
T1 sequence (whole entry): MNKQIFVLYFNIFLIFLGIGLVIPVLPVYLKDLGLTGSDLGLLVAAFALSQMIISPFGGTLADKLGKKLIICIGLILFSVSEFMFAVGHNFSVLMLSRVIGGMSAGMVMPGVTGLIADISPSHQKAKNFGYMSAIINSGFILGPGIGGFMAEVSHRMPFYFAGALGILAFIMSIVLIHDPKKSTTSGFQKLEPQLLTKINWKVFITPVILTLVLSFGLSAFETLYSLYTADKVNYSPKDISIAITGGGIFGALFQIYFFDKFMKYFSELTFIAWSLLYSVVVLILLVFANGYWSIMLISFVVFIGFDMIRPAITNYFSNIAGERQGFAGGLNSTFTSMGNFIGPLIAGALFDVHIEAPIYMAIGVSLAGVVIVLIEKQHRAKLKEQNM
In short: (§1)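 Broth checkerboard microdilution in cation-adjusted Mueller–Hinton broth. Compounds tested at seven concentrations (50-0.7 μg/mL) against twofold serial dilutions of ciprofloxacin (32-0.06 μg/mL). MEC is the minimum concentration that lowers the ciprofloxacin MIC fourfold. Piperine and SK-20 served as reference EPIs.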

[2] = target: T1, Quinolone resistance protein NorA (Staphylococcus aureus); experiment: Inhibition of NorA in Staphylococcus aureus 1199B assessed as reduction in ethidium bromide efflux at 50 uM measured after 5 mins by fluorescence assay relative to control
In short: (§2)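 SA-1199B grown on tryptone soya agar. Ethidium bromide efflux followed by fluorescence (excitation 530 nm, emission 600 nm) over 5 min with compound at 0–50 μM. Run in triplicate. Percent inhibition calculated from mean values against the no-inhibitor control.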

Staphylococcus aureus [3] = experiment: Potentiation of ciprofloxacin-induced antibacterial activity in Staphylococcus aureus 1199 assessed as reduction in ciprofloxacin MIC at 0.8 to 50 ug/ml by broth checkerboard microdilution method relative to control; assay type: functional; in short: as §1
Staphylococcus aureus [4] = experiment: Potentiation of ciprofloxacin-induced antibacterial activity in norA-deleted Staphylococcus aureus K1758 assessed as reduction in ciprofloxacin MIC at 0.8 to 50 ug/ml by broth checkerboard microdilution method relative to control; assay type: functional; in short: as §1
Staphylococcus aureus [5] = experiment: Potentiation of ciprofloxacin-induced antibacterial activity in Staphylococcus aureus 1199 assessed as minimum concentration required to effectively reduce ciprofloxacin MIC by four fold by broth checkerboard microdilution method; assay type: functional; details: read-out: MEC; in short: as §1
[6] = target: T1, Quinolone resistance protein NorA (Staphylococcus aureus); experiment: Inhibition of NorA Staphylococcus aureus 1199B assessed as reduction in ethidium bromide efflux at 6.25 to 50 uM measured after 5 mins by fluorescence assay relative to control; in short: as §2
Staphylococcus aureus [7] = experiment: Growth inhibition of Staphylococcus aureus 1199 at 50 ug/ml by broth microdilution method; assay type: organism-based
Staphylococcus aureus [8] = experiment: Growth inhibition of norA-deleted Staphylococcus aureus K1758 at 50 ug/ml by broth microdilution method; assay type: organism-based
In short: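 MIC determined by broth microdilution in cation-adjusted Mueller–Hinton broth following CLSI guidelines. MIC is the lowest concentration giving no visible growth.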

[9] = target: T1, Quinolone resistance protein NorA (Staphylococcus aureus); experiment: Inhibition of NorA in Staphylococcus aureus 1199B assessed as reduction in ethidium bromide efflux at 50 uM measured over 5 mins interval for 30 mins by fluorescence assay relative to control
[10] = target: T1, Quinolone resistance protein NorA (Staphylococcus aureus); experiment: Inhibition of NorA in Staphylococcus aureus 1199B assessed as assessed as potentiation of ciprofloxacin-induced antibacterial activity by measuring reduction in ciprofloxacin MIC at 25 to 50 ug/ml by broth checkerboard microdilution method relative to control; in short: as §1
HepG2 = experiment: Cytotoxicity against human HepG2 cells assessed as reduction in cell viability at 100 uM after 24 hrs by MTT assay; assay type: cell-based; details: hepg2, 24 h
In short: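 HepG2 monolayer (1×10^6 cells/well) in high-glucose DMEM exposed to 50 and 100 μM in triplicate for 24 h at 37°C, 5% CO2. MTT added, then formazan absorbance read at 570 nm. Percent cytotoxicity calculated against tamoxifen positive control (10 and 20 µg/mL) and untreated healthy cells.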

[11] = target: T1, Quinolone resistance protein NorA (Staphylococcus aureus); experiment: Inhibition of NorA Staphylococcus aureus 1199B assessed as reduction in ethidium bromide efflux at 6.25 to 50 uM measured at 5 mins interval for 30 mins by fluorescence assay relative to control
[12] = target: T1, Quinolone resistance protein NorA (Staphylococcus aureus); experiment: Inhibition of NorA in Staphylococcus aureus 1199B assessed as […] at 25 uM measured at 5 mins interval for 60 mins by fluorescence assay relative to control; details: in the assay text read “for 30 mins” for “for 60 mins”
In short: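 Ethidium bromide accumulation measured in SA-1199B cells preloaded with ethidium bromide, with compound at 25 μM. Fluorescence gain (excitation 530 nm, emission 600 nm) recorded at 5-min intervals.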

Compound | MEC [1] | inhibition [2] | inhibition [6] | inhibition [9] | fold change (FC) [10] | inhibition [11] | inhibition [12] | fold change (FC) (Staphylococcus aureus [3]) | fold change (FC) (Staphylococcus aureus [4]) | minimal effective concentration (Staphylococcus aureus [5]) | growth inhibition (GI) (Staphylococcus aureus [7]) | growth inhibition (GI) (Staphylococcus aureus [8]) | Activity (HepG2)
COC(=O)[C@@H]1CCCN1C(=O)/C=C/C1=C(Cl)c2ccccc2CC1 | 6.25 µg/mL | 80.3% | > 80% | – | – | – | – | 2 | 0 | 50 µg/mL | Non-Toxic | Non-Toxic | –
COC(=O)[C@H](Cc1c[nH]c2ccccc12)NC(=O)/C=C/C1=C(Cl)c2ccccc2CC1 | 1.5 µg/mL | – | – | 83.9% | 16 | > 80% | inactive | 4 | 0 | – | Non-Toxic | Non-Toxic | Non-Toxic
COC(=O)[C@@H](NC(=O)/C=C/C1=C(Cl)c2ccccc2CC1)C(C)C | 3.12 µg/mL | 67.2% | 67.2% | – | – | – | – | 2 | 0 | – | Non-Toxic | Non-Toxic | –
COC(=O)[C@H](Cc1ccccc1)NC(=O)/C=C/C1=C(Cl)c2ccccc2CC1 | 12.5 µg/mL | 48% | – | – | – | – | – | 0 | 0 | – | Non-Toxic | Non-Toxic | –
CCC(/C=C/C(=O)N1CCCCC1)=C\c1ccc2c(c1)OCO2 | 6.25 µg/mL | – | – | 68.8% | – | – | – | 4 | 0 | – | Non-Toxic | Non-Toxic | –
COC(=O)[C@H]1CCCN1C(=O)/C=C/C1=C(Cl)c2ccccc2CC1 | 12.5 µg/mL | 52.6% | – | – | – | – | – | 0 | 0 | – | Toxic | Toxic | –
COC(=O)C(C)(C)NC(=O)/C=C/C1=C(Cl)c2ccccc2CC1 | 12.5 µg/mL | 41.4% | – | – | – | – | – | 0 | 0 | – | Non-Toxic | Non-Toxic | –
COC(=O)[C@H](Cc1ccc(O)cc1)NC(=O)/C=C/C1=C(Cl)c2ccccc2CC1 | 1.5 µg/mL | – | – | 85.2% | 16 | > 80% | Active | 4 | 0 | – | Non-Toxic | Non-Toxic | Non-Toxic
CC[C@@H](C)[C@H](NC(=O)/C=C/C1=C(Cl)c2ccccc2CC1)C(=O)OC | 12.5 µg/mL | 58.2% | – | – | – | – | – | 2 | 0 | – | Non-Toxic | Non-Toxic | –
COC(=O)[C@H]1[C@H]2C[C@@H]3c4[nH]c5cc(OC)ccc5c4CCN3C[C@H]2C[C@@H](OC(=O)c2cc(OC)c(OC)c(OC)c2)[C@@H]1OC [RESERPINE] | – | – | – | – | – | Active | Active | 2 | 0 | – | Non-Toxic | Non-Toxic | –
COC(=O)[C@H](CC(C)C)NC(=O)/C=C/C1=C(Cl)c2ccccc2CC1 | 12.5 µg/mL | 56.2% | – | – | – | – | – | 2 | 0 | – | Non-Toxic | Non-Toxic | –

Continued, in another order:

MEC [1] | inhibition [2] | inhibition [6] | inhibition [9] | fold change (FC) [10] | inhibition [11] | inhibition [12] | Compound | fold change (FC) (Staphylococcus aureus [3]) | fold change (FC) (Staphylococcus aureus [4]) | minimal effective concentration (Staphylococcus aureus [5]) | growth inhibition (GI) (Staphylococcus aureus [7]) | growth inhibition (GI) (Staphylococcus aureus [8]) | Activity (HepG2)
> 50 µg/mL | – | – | – | – | – | – | COC(=O)CCCNC(=O)/C=C/C1=C(Cl)c2ccccc2CC1 | 0 | 0 | – | Non-Toxic | Non-Toxic | –
> 50 µg/mL | – | – | – | – | – | – | COC(=O)CNC(=O)/C=C/C1=C(Cl)c2ccccc2CC1 | 0 | 0 | – | Non-Toxic | Non-Toxic | –
> 50 µg/mL | – | – | – | – | – | – | COC(=O)CC1(NC(=O)/C=C/C2=C(Cl)c3ccccc3CC2)CCC(C(C)(C)C)CC1 (configuration not stated) | 0 | 0 | – | Non-Toxic | Non-Toxic | –
25 µg/mL | – | – | – | – | – | – | COC(=O)CCNC(=O)/C=C/C1=C(Cl)c2ccccc2CC1 | 0 | 0 | – | Non-Toxic | Non-Toxic | –
25 µg/mL | – | – | – | – | – | – | COC(=O)[C@H](C)NC(=O)/C=C/C1=C(Cl)c2ccccc2CC1 | 0 | 0 | – | Non-Toxic | Non-Toxic | –
> 50 µg/mL | – | – | – | – | – | – | COC(=O)CC1(NC(=O)/C=C/C2=C(Cl)c3ccccc3CC2)CCCCC1 | 0 | 0 | – | Non-Toxic | Non-Toxic | –

Source: ChEMBL document CHEMBL4308903, “Synthesis of amides from (E)-3-(1-chloro-3,4-dihydronaphthalen-2-yl)acrylic acid and substituted amino acid esters as NorA efflux pump inhibitors of Staphylococcus aureus” (Bioorg Med Chem, 2019)
